ChEMBL document CHEMBL1145492, “Comparison of the phosphorylation of 4'-ethynyl 2',3'-dihydro-3'-deoxythymidine with that of other anti-human immunodeficiency virus thymidine analogs” (Antimicrob Agents Chemother, 2007)

Tests used:
[1] = target: Nucleoside diphosphate kinase B (Homo sapiens) (UniProt P22392); test: Activity of human recombinant nm23H2 assessed as conversion of 1 umol of ADP to ATP per min
Summary of the method: (§1)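 Recombinant human nm23-H1 and nm23-H2 (cloned from KB) and PGK (cloned from HepG2). Donor was 2 mM ATP for nm23; for PGK, 1,3-bisphosphoglycerate generated by GAPDH. Specific activity (nmol/min/mg) was normalized per unit (1 μmol ADP→ATP/min) and compared with D4TDP. Mean ± SD, n=3.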

[2] = test system: CCRF-CEM; test: Activity of 3-phosphoglycerate kinase from crude human CEM cell extract assessed as phosphorylation efficiency relative to 4-ethynyl D4TDP; conditions: in the assay text read “relative to D4TDP” for “relative to 4-ethynyl D4TDP”
Summary of the method: (§2)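 CEM cell lysate (NP-40 lysis buffer, desalted on G-50) as enzyme source. Donors: 2 mM ATP for NDPK; 2 mM creatine phosphate for CK; 2 mM phosphoenolpyruvate for PK; for PGK, 1,3-bisphosphoglycerate made in situ by GAPDH. Activity in nmol/min/mg, normalized per unit (1 μmol ADP→ATP/min), then relative to D4TDP.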

[3] = test system: CCRF-CEM; test: Activity of nucleoside diphosphate kinase from crude human CEM cell extract assessed as phosphorylation efficiency relative to D4TDP; type: cell-free; summary of the method: as §2
[4] = target: Nucleoside diphosphate kinase A (Homo sapiens) (UniProt P15531); test: Activity of human recombinant nm23H1 assessed as phosphorylation efficiency relative to 4-ethynyl D4TDP; conditions: in the assay text read “relative to D4TDP” for “relative to 4-ethynyl D4TDP”; summary of the method: as §1
[5] = species on record: Homo sapiens; test: Activity of human recombinant 3-phosphoglycerate kinase; summary of the method: as §1
[6] = test system: CCRF-CEM; test: Activity of 3-phosphoglycerate kinase from crude human CEM cell extract assessed as conversion of 1 umol of ADP to ATP per min; type: cell-free; summary of the method: as §2
[7] = target: Nucleoside diphosphate kinase B (Homo sapiens) (UniProt P22392); test: Activity of human recombinant nm23H2 assessed as phosphorylation efficiency relative to 4-ethynyl D4TDP; conditions: in the assay text read “relative to D4TDP” for “relative to 4-ethynyl D4TDP”; summary of the method: as §1
[8] = test system: CCRF-CEM; test: Activity of 3-phosphoglycerate kinase from crude human CEM cell extract; type: cell-free; summary of the method: as §2
[9] = test system: CCRF-CEM; test: Activity of nucleoside diphosphate kinase from crude human CEM cell extract; type: cell-free; summary of the method: as §2
[10] = target: Nucleoside diphosphate kinase A (Homo sapiens) (UniProt P15531); test: Activity of human recombinant nm23H1 assessed as conversion of 1 umol of ADP to ATP per min; summary of the method: as §1
[11] = species on record: Homo sapiens; test: Activity of human recombinant 3-phosphoglycerate kinase assessed as conversion of 1 umol of ADP to ATP per min; summary of the method: as §1
[12] = species on record: Homo sapiens; test: Activity of human recombinant 3-phosphoglycerate kinase assessed as phosphorylation efficiency relative to 4-ethynyl D4TDP; conditions: in the assay text read “relative to D4TDP” for “relative to 4-ethynyl D4TDP”; summary of the method: as §1
[13] = test system: CCRF-CEM; test: Activity of nucleoside diphosphate kinase from crude human CEM cell extract assessed as conversion of 1 umol of ADP to ATP per min; type: cell-free; summary of the method: as §2
[14] = target: Nucleoside diphosphate kinase A (Homo sapiens) (UniProt P15531); test: Activity of human recombinant nm23H1; summary of the method: as §1
[15] = target: Nucleoside diphosphate kinase B (Homo sapiens) (UniProt P22392); test: Activity of human recombinant nm23H2; summary of the method: as §1
[16] = test system: CCRF-CEM; test: Activity of pyruvate kinase from crude human CEM cell extract assessed as conversion of 1 umol of ADP to ATP per min; type: cell-free; summary of the method: as §2
[17] = test system: CCRF-CEM; test: Activity of pyruvate kinase from crude human CEM cell extract; type: cell-free; summary of the method: as §2
[18] = target: T1, Thymidylate kinase (Homo sapiens) (UniProt P23919); test: Ratio of Kcat to Km of human recombinant TMPK relative to […]
T1 sequence (whole entry): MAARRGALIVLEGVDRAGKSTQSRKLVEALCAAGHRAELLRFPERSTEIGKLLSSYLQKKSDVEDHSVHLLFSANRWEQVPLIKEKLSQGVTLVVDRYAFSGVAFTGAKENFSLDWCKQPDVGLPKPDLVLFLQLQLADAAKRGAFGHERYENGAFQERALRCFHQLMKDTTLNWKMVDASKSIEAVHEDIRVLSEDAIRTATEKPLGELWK
Summary of the method: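 Substrate ranges were TMP 6.25–100 μM and analog MPs 6.25–250 μM. Reactions were stopped at various times with TCA and neutralized with trioctylamine/trichlorotrifluoroethane. Km and kcat came from Lineweaver-Burk plots. Relative efficiency is kcat/Km with D4TMP as 100%. Mean ± SD of three experiments.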

[19] = target: T1, Thymidylate kinase (Homo sapiens); test: Ratio of Kcat to Km of human recombinant TMPK relative to D4TMP
[20] = test system: CCRF-CEM; test: Activity of 3-phosphoglycerate kinase from crude human CEM cell extract assessed as phosphorylation efficiency relative to D4TDP
[21] = test system: CCRF-CEM; test: Activity of creatine kinase from crude human CEM cell extract; type: cell-free; summary of the method: as §2
[22] = target: T1, Thymidylate kinase (Homo sapiens); test: Activity of TMPK in human CEM cells assessed as level of triphosphate metabolites per 10^6 cells at 2 uM after 12 hrs; type: cell-based; conditions: CCRF-CEM
Summary of the method: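 CEM cells at 10^6/ml in RPMI/10% FBS were exposed to 2 μM radiolabeled nucleoside (75 mCi/mmol) for 12 h. Cells were washed in cold PBS with 20 μM dipyridamole and extracted with 15% TCA on ice for 15 min. Extracts were neutralized with trioctylamine/trichlorotrifluoroethane (45:55). MP, DP and TP were resolved by HPLC, and radioactivity was converted to pmol/10^6 cells. Two independent experiments.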

Nucleoside diphosphate kinase B (Homo sapiens), sequence (P22392 whole entry): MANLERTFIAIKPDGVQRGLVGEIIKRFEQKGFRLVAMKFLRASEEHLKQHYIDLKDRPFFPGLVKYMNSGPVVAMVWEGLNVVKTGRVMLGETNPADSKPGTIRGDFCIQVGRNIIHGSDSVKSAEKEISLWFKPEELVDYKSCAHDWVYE
Nucleoside diphosphate kinase A (Homo sapiens), sequence (P15531 whole entry): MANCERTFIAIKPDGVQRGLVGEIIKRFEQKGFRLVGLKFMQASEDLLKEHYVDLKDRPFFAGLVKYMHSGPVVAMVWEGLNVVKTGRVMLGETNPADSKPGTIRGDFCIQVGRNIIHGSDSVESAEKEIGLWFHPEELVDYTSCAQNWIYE

Activity [1] [nmol]	Activity [5] [nmol/min/mg]	Activity [10] [nmol]	Activity [11] [nmol]	Activity [14] [nmol/min/mg]	Activity [15] [nmol/min/mg]	SMILES	Activity [6] [nmol]	Activity [8] [nmol/min/mg]	Activity [9] [nmol/min/mg]	Activity [13] [nmol]	also measured
0.1	14	0.08	0.005	107	131	Cc1cn([C@@H]2C[C@H](N=[N+]=[N-])[C@@H](COP(=O)(O)OP(=O)(O)O)O2)c(=O)[nH]c1=O	0.025	0.26	0.018	0.007	Activity [2]: 6.2%; Activity [3]: 1.7%; Activity [4]: 7.2%; Activity [7]: 7.6%; Activity [12]: 135%
1.2	10	1.2	0.0037	1500	1700	Cc1cn([C@H]2C=C[C@@H](COP(=O)(O)OP(=O)(O)O)O2)c(=O)[nH]c1=O	0.4	4.2	1.1	0.42	Activity [16]: 99 nmol; Activity [17]: 0.35 nmol/min/mg
						C#C[C@@]1(COP(=O)(O)O)C=C[C@H](n2cc(C)c(=O)[nH]c2=O)O1					Activity [18]: 8.8%
						Cc1cn([C@H]2C[C@H](O)[C@@H](COP(=O)(O)O)O2)c(=O)[nH]c1=O					Activity [19]: 5600%
1000	137	1000	0.049	1.3e+06	1.4e+06	Cc1cn([C@H]2C[C@H](O)[C@@H](COP(=O)(O)OP(=O)(O)O)O2)c(=O)[nH]c1=O	2	21	2700	1100	Activity [3]: 260000%; Activity [4]: 89000%; Activity [7]: 83000%; Activity [20]: 490%; Activity [12]: 1300%
						Cc1cn([C@H]2C[C@H](N=[N+]=[N-])[C@@H](COP(=O)(O)O)O2)c(=O)[nH]c1=O					Activity [19]: 59%
						Nc1ncnc2c1ncn2[C@@H]1O[C@H](COP(=O)(O)OP(=O)(O)O)[C@@H](O)[C@H]1O		10600	2500		Activity [21]: 2.5 nmol/min/mg; Activity [17]: 3.6 nmol/min/mg
						Cc1cn([C@H]2C[C@H](N=[N+]=[N-])[C@@H](CO)O2)c(=O)[nH]c1=O					Activity [22]: 0.27 pmol
